For series [1], the target named is 3',5'-cyclic-AMP phosphodiesterase 7B (Homo sapiens) (UniProt Q9NP56). Description: Inhibition of human recombinant PDE7B-mediated [3H]cAMP hydrolysis at 10 uM after 20 mins by scintillation proximity assay. In a few lines: (§1)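 Scintillation proximity assay with human recombinant full-length enzyme: PDE7A1 or PDE3A at 0.02 unit, or PDE7B at 0.5 unit. Enzyme incubated with 5 nCi [3H]cAMP for 20 min at 30 °C. SPA beads added, shaken 1 h at room temperature, then settled 30 min before counting. Single-point screens at 10 μM run in duplicate. IC50 from a sigmoidal dose−response fit.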
3',5'-cyclic-AMP phosphodiesterase 7B (Homo sapiens), sequence (Q9NP56 whole entry): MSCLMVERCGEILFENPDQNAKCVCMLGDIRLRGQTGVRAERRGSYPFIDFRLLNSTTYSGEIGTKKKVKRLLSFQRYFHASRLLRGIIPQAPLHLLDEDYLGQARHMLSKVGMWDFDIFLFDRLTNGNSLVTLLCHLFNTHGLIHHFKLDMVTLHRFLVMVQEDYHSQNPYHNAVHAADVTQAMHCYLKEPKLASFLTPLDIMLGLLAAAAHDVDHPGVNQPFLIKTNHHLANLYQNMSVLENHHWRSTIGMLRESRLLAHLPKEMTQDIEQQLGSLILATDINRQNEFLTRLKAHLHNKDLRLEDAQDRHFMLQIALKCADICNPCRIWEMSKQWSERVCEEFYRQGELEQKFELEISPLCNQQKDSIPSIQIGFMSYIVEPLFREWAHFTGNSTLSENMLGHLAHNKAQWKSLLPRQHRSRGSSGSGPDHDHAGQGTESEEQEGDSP
(In general: Scintillation proximity formats need no separation of bound from free tracer.)

Series [2] is described as follows: Permeability across after 2 hrs 30 mins by pig brain lipid membrane based PAMPA-BBB assay. Type of series: ADME. Conditions: read-out: permeability. In a few lines:
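PAMPA-BBB assay. Donor wells coated with porcine polar brain lipid in dodecane (20 mg/mL). Compound dissolved in EtOH/PBS pH 7.4; acceptor holds PBS/EtOH 70/30. Sandwich left 2 h 30 min at 25 °C. Concentrations read by UV at 3−5 wavelengths, in three wells and two independent runs. Ten reference drugs included for validation.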
(In general: In PAMPA a lipid-coated filter parts donor from acceptor wells.)

Series [3] addresses 3',5'-cyclic-AMP phosphodiesterase 4D (Homo sapiens, UniProt Q08499). As to the kind of experiment: Inhibition of human recombinant PDE4D3 using fluorescein 3',5'-cyclic phosphate after 60 mins by IMAP fluorescence polarization assay. In a few lines: (§2)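 IMAP fluorescence polarization assay. Human recombinant PDE4B2 or PDE4D3 (0.05 U) incubated with 1 nM fluorescein adenosine 3′,5′-cyclic phosphate for 60 min at ambient temperature. Stopped with IMAP binding reagent and left 1 h before reading FP. IC50 from a sigmoidal dose−response fit.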

For series [4], the system named is Mus musculus. Description: Antiinflammatory activity in C57BL/6J mouse MOG(35 to 55)-induced experimental autoimmune encephalomyelitis model assessed as inhibition of clinical symptoms at 10 mg/kg, ip dosed daily for 26 days starting at day 5 after disease onset measured on day 42 post-immunization. Further details: dose 10 mg/kg. Type of series: functional, organism-based.

In series [5] the target is 3',5'-cyclic-AMP phosphodiesterase 4B (Homo sapiens, UniProt Q07343). As to the kind of experiment: Inhibition of human recombinant PDE4B2 using fluorescein 3',5'-cyclic phosphate after 60 mins by IMAP fluorescence polarization assay. Summed up: as §2
3',5'-cyclic-AMP phosphodiesterase 4B, sequence (Q07343 whole entry): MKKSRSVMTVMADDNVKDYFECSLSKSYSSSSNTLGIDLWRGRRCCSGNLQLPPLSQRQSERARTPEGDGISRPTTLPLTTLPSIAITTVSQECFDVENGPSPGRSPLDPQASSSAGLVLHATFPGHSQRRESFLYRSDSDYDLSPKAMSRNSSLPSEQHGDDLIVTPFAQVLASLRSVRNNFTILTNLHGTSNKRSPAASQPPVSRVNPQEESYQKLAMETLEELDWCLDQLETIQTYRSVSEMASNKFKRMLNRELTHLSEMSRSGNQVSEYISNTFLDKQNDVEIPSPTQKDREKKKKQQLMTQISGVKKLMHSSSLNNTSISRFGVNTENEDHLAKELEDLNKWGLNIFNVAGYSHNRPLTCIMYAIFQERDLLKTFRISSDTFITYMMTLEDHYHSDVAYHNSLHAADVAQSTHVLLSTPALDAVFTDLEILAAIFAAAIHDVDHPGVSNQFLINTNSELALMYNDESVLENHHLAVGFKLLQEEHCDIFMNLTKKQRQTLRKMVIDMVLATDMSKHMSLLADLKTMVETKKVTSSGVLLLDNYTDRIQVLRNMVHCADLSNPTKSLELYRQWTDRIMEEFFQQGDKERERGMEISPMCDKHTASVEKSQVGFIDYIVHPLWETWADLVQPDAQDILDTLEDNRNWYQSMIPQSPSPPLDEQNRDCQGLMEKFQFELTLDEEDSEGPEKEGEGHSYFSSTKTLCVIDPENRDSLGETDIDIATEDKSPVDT
For orientation: In fluorescence polarisation assays a small probe gives low polarisation when free and higher when bound to something large.

The target in series [6] is T1, cGMP-inhibited 3',5'-cyclic phosphodiesterase 3A (Homo sapiens, UniProt Q14432). Description: Inhibition of human recombinant PDE3A-mediated [3H]cAMP hydrolysis after 20 mins by scintillation proximity assay. In a few lines: as §1
T1 sequence (Q14432 whole entry): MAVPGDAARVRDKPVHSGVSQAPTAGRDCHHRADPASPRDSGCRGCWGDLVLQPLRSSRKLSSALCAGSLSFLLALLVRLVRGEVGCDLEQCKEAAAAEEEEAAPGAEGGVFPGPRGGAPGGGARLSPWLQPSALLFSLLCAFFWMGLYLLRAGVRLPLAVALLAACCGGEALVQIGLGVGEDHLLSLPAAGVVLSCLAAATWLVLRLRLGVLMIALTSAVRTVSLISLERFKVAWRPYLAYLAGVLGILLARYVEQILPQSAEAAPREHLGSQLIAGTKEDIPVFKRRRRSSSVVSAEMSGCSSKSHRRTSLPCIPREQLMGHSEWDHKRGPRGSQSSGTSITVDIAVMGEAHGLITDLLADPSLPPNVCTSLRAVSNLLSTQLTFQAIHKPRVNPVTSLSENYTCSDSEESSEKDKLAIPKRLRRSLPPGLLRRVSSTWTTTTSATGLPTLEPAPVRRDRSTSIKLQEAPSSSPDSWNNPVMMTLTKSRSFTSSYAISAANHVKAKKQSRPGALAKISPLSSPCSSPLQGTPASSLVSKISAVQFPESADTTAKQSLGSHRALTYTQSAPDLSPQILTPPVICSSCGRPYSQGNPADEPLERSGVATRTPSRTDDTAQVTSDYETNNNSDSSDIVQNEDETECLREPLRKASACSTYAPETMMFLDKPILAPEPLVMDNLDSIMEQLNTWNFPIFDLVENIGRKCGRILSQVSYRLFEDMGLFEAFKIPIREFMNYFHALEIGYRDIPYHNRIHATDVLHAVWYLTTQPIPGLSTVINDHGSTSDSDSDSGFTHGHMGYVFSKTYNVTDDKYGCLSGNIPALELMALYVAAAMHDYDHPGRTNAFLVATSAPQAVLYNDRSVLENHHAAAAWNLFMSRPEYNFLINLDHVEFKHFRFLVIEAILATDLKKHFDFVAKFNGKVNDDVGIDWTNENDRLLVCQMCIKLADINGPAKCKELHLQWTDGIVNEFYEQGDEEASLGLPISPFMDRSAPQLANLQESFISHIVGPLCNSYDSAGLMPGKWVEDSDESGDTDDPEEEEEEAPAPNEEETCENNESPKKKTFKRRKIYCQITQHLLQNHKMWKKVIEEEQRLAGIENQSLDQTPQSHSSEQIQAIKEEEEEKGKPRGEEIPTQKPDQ
For series [7], the system named is Mus musculus. Description: Toxicity in C57BL/6J mouse MOG(35 to 55)-induced experimental autoimmune encephalomyelitis model assessed as decrease in body weight at 10 mg/kg, ip dosed daily for 26 days starting at day 5 after disease onset measured on day 42 post-immunization. Type of series: organism-based. Further details: dose 10 mg/kg, route intraperitoneal. The conditions noted are these: in vivo, 624 h.

Another series concerns Microglia. As to the kind of experiment: Antiinflammatory activity in rat microglia cells assessed as inhibition of LPS-induced nitrite production at 5 to 10 uM incubated for 1 hr prior to LPS-challenge measured after 24 hrs by Griess method. Type of series: functional, cell-based. Summed up: (§3)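 Glial cells from neonatal rat cerebral cortex; microglia and astrocytes separated by shaking and cultured 1 week. Purity >98% by OX42 and GFAP staining. Microglia kept with 10 ng/mL GM-CSF. Cells given compound for 1 h, then LPS (10 μg/mL) for 24 h. Nitrite in the supernatant measured by Griess reaction at 492/540 nm. Mean ± SD of six replications in three experiments.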

Series [8] has as its target T1, cGMP-inhibited 3',5'-cyclic phosphodiesterase 3A. Description: Inhibition of human recombinant PDE3A-mediated [3H]cAMP hydrolysis at 10 uM after 20 mins by scintillation proximity assay. In a few lines:
as §1

The target of series [9] is T2, High affinity 3',5'-cyclic-AMP phosphodiesterase 7A (Homo sapiens, UniProt Q13946). As to the kind of experiment: Inhibition of human recombinant PDE7A1-mediated [3H]cAMP hydrolysis after 20 mins by scintillation proximity assay. Summed up:
as §1

The species entered for series [10] is Homo sapiens. As to the kind of experiment: Selectivity index, ratio of IC50 for human recombinant PDE7A1 to IC50 for human recombinant PDE3A. Summed up:
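Ratio of IC50 values for PDE7A1 and PDE3A, each obtained by scintillation proximity assay with [3H]cAMP for 20 min at 30 °C.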

Series [11] has as its target T3, High affinity 3',5'-cyclic-AMP phosphodiesterase 7A (Mus musculus) (UniProt P70453).
T3 sequence (whole entry): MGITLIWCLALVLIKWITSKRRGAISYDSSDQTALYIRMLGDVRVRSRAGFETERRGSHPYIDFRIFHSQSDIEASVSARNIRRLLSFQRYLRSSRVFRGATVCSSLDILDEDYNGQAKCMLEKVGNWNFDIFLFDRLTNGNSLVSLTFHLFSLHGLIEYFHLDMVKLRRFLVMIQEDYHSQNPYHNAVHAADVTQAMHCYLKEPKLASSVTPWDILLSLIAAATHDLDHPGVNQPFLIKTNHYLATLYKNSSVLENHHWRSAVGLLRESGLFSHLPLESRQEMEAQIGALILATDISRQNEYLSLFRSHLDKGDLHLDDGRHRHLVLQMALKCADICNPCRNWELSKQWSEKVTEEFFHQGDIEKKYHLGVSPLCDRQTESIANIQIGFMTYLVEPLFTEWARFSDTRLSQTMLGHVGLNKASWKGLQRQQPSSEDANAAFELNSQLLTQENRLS
As to the kind of experiment: Inhibition of PDE7A1 in mouse RAW cells assessed as increase in cAMP level at 10 to 30 uM after 60 mins by enzyme immunoassay. Type of series: cell-based. Summed up:
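RAW cells seeded at 3 × 10^4 per well and incubated overnight. Compound added for 60 min at 10 or 30 μM. Intracellular cAMP quantified by enzyme immunoassay kit.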

Series [12] addresses T2, High affinity 3',5'-cyclic-AMP phosphodiesterase 7A. As to the kind of experiment: Competitive inhibition of human recombinant PDE7A1 using 5 nM to 2 uM cAMP as substrate by Lineweaver-Burk plot analysis. In a few lines: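 PDE7A1 scintillation proximity assay with unlabeled cAMP varied from 5 nM to 2 μM, against fixed [3H]cAMP tracer. Two inhibitor concentrations tested, with AMP formation measured. Data analysed by Lineweaver−Burk plots. Triplicate measurements, mean ± SEM.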

For the next series, the system named is Astrocyte. Description: Antiinflammatory activity in rat astrocytes assessed as inhibition of LPS-induced nitrite production at 5 to 10 uM incubated for 1 hr prior to LPS-challenge measured after 24 hrs by Griess method. Type of series: functional, cell-based. Summed up: as §3
The target in series [13] is T2, High affinity 3',5'-cyclic-AMP phosphodiesterase 7A. As to the kind of experiment: Inhibition of human recombinant PDE7A1-mediated [3H]cAMP hydrolysis at 10 uM after 20 mins by scintillation proximity assay. In a few lines: as §1
The species named for series [14] is Homo sapiens. As to the kind of experiment: Selectivity index, ratio of IC50 for human recombinant PDE3A to IC50 for human recombinant PDE7A1.
Series [15] is described as follows: Cytotoxicity against rat microglia cells at 5 to 10 uM after 16 hrs by MTT assay. Type of series: cell-based. In a few lines: (§4)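 Primary neonatal rat cortical astrocytes or microglia, after 1 week in culture, exposed to compound for 16 h. MTT at 0.5 mg/mL for 4 h, then solubilized in 10% SDS/0.01 M HCl for 12 h in the dark. Absorbance read at 595 nm. Six replications in three experiments.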

The test system of series [16] is Mus musculus. As to the kind of experiment: Antiinflammatory activity in C57BL/6J mouse MOG(35 to 55)-induced experimental autoimmune encephalomyelitis model assessed as inhibition of clinical symptoms at 10 mg/kg, ip dosed daily for 16 days starting at day 5 after disease onset measured on day 32 post-immunization. Type of series: functional, organism-based. On the set-up: dose 10 mg/kg.

The nature of series [17]: Cytotoxicity against rat astrocytes at 5 to 10 uM after 16 hrs by MTT assay. Type of series: cell-based. Conditions: astrocyte. In a few lines: as §4

The structures appear in SMILES notation. Active and inactive are the calls of the source. No cut-off for these calls is given here.

T2 sequence (Q13946 whole entry): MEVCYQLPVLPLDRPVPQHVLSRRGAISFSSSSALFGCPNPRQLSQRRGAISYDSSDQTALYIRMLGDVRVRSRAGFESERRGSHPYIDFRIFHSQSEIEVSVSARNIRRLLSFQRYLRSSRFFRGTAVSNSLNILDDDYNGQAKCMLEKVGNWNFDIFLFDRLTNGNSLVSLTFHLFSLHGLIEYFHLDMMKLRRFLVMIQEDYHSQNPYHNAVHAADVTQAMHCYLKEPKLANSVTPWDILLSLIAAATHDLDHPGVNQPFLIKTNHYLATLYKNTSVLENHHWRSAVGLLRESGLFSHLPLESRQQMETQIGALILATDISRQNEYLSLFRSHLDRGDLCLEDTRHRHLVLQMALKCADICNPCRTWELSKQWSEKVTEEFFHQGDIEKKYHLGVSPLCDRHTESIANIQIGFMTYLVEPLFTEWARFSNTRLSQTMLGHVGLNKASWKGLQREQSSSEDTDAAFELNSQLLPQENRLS
3',5'-cyclic-AMP phosphodiesterase 4D, sequence (Q08499 whole entry): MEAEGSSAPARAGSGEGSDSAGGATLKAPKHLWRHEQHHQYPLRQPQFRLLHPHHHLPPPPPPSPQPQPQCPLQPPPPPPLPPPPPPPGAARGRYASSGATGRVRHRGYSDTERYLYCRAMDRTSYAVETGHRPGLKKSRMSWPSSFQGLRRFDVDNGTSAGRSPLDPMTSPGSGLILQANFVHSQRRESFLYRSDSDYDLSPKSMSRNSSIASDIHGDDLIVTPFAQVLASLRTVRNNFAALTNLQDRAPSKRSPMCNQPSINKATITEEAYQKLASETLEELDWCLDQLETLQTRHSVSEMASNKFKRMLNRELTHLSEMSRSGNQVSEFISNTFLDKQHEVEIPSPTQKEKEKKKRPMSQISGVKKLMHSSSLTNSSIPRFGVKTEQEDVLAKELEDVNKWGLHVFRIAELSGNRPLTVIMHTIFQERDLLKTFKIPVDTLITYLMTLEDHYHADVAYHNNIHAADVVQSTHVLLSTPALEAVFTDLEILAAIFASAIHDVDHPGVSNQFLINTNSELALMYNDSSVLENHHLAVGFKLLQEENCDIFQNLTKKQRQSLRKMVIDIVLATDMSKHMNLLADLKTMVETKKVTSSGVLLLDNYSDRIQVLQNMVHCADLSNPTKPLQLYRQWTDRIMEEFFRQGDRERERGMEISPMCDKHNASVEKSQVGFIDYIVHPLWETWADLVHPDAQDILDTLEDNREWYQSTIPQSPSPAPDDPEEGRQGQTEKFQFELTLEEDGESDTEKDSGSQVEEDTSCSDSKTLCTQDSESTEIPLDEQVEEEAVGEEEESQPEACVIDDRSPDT

The term inhibition denotes the percentage by which the read-out fell short of the control. Usually IC50 stands for the concentration needed to halve the response being measured. A word on the Ki: it is the dissociation constant of the complex between target and ligand, obtained from inhibition or displacement. Consider `COc1cc(COC(=O)c2ccc(-c3ccccc3)o2)cc(OC)c1OC`, for which the figures for the inhibition in series [1], in series [8] and in series [13] were 23.2%, 46.1% and 57.9%, respectively. For the same compound, in [2], the Papp at 2.5 h amounted to 8.1 ×10⁻⁶ cm/s. Besides, the IC50 in series [3] is 66.3 µM; in series [5], 12.4 µM; in series [6], 54.6 µM; in series [9], 5.17 µM. In addition, the outcome in the series with Mus musculus [4] was inactive. Besides, the Activity result is “Toxic” in the series on Mus musculus [7], “Non-toxic” in series [15] and “Non-toxic” in [17]. The outcome in the series with Microglia, in the series on Astrocyte and in the series with Mus musculus [16] was Active. Besides, the Ratio IC50 was found to be 0.09 in the series filed under Homo sapiens [10] and 10 in the series filed under Homo sapiens [14]. Moreover, the inhibition entry in series [11] was “Active”. Besides, the Ki in series [12] stood at 5.91 µM.

Values taken from ChEMBL document CHEMBL2040739, “Effect of phosphodiesterase 7 (PDE7) inhibitors in experimental autoimmune encephalomyelitis mice. Discovery of a new chemically diverse family of compounds” (J Med Chem, 2012).
